# ARFGAP1 inh – rat ARFGAP1 inhibition; AID 651572; Arfgap1-stimulated ARF1 GTP hydrolysis, GDP FP detection; inhibition, % at 16.5 µM; 0.26% of 360,000 active; Q62848;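 active = inhibition above a per-plate limit, mean inhibition of low control wells plus 3 SD, cut at about 25% in these data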;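 also: 0% = DMSO wells with enzyme and 100% = wells lacking Arfgap1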
# Target sequence (Q62848 1-136 limits assumed): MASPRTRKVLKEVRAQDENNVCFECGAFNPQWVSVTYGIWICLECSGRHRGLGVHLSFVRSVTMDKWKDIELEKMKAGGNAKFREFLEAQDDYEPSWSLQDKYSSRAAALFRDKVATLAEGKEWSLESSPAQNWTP
#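 material = rat Arfgap1 catalytic domain, aa 1-136 | also added = human ARF1(Δ1-17)-GTP substrate | compound dosing = one concentration, 16.5 µM, DMSO 1.26% | times = GTP hydrolysis reaction 2 h at 25 °C | measured by = FP, GDP Alexa 633 tracer displaced from anti-GDP antibody, 620/688 nm | evaluation = percent inhibition of Arfgap1-stimulated GTP hydrolysis | replication = single well per compound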
# esBAF inh – SWI/SNF esBAF complex inhibition | mouse ES cells, Bmi1-luciferase knock-in reporter, 24 h; 100% = twice the neutral-well signal | reporter increase, % at 12.5 µM | 2% of 350,000 active; in the data active = activation above about 40%;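 also: 0% = median of the plate's neutral control wells and 100% = double that signal; a rise in the Bmi1 reporter signal indicates esBAF inhibition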
# SMARCA2 activ – activators of SMARCA2 function; AID 652017; MG213 cells, MMTV-luciferase reporter, dexamethasone, overnight; 1% of 370,000 active; activation, % at 9.1 µM; in the data active = activation above about 7.8%;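 also: 0% = vehicle wells and 100% = reference activator wells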
# ASAP1 GAP inh – inhibitors of human ASAP1 ArfGAP activity; Q9ULH1; ASAP1-stimulated ARF1 GTP hydrolysis, GDP FP detection; inhibition, % at 16.5 µM; 0.19% of 360,000 active; AID 624377; in the data active = inhibition above about 25%;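 also: 0% = vehicle with enzyme and substrate and 100% = no enzyme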
# Target sequence (Q9ULH1 325-724 limits assumed): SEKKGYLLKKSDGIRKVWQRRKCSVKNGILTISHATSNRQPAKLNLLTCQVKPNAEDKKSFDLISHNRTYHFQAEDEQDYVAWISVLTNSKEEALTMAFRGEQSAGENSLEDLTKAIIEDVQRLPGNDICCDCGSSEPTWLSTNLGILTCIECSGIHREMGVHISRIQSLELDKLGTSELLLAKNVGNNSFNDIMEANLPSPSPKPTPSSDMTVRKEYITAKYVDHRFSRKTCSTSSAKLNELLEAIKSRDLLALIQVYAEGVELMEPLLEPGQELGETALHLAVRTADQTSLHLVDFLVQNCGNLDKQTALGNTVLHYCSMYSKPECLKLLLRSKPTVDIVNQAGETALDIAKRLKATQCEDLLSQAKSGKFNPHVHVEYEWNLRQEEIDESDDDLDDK
# * marks the source's active call; other numbers are inactive results; ? = inconclusive; / = no result shown. Only some compounds are listed: those with a hit (about 2.6% of all), similar ones and a draw of the others.
SMILES,ARFGAP1 inh,esBAF inh,SMARCA2 activ,ASAP1 GAP inh
O=C(NC1CCCCC1)N(c1ccccc1)c1nnc(-c2cccc([N+](=O)[O-])c2)s1,11,66*,3,5
O=C(NCCCc1ccccc1)c1ccccc1O,-3,70*,2,-4
COC(=O)Cc1c(C)nc2nc(-c3ccc(OC)cc3)[nH]n2c1=O,6,4,-1,1
O=C(NC1Cc2ccccc2C1)[C@H]1[C@H](CO)[C@H]2Cn3c(cccc3=O)[C@H]2N1C(=O)c1cnccn1,/,2,/,/
COc1cc(Cl)ccc1OCc1cc(C(=O)NCc2cc(C(C)C)no2)no1,3,79*,7,-11
O=C(c1ccc2c3n(nc2c1)-c1ccc(Cl)cc1CO3)N1CCCCC1,12,47*,7,9
Cc1ccc(-c2csc(N)n2)cc1,2,43*,4,-3
CCCC#Cc1ccc2c(c1)O[C@@H](CN(C)C(=O)c1ccccn1)[C@@H](C)CN([C@@H](C)CO)S2(=O)=O,/,3,/,/
O=C(CCNC(=O)c1ccco1)Nc1nc(-c2ccccc2)cs1,-1,53*,6,-13
C[C@H]1CCCCO[C@@H](CN(C)S(=O)(=O)c2cccs2)[C@@H](C)CN([C@@H](C)CO)C(=O)c2cc(NS(=O)(=O)c3cn(C)cn3)ccc2O1,/,0,/,/
CC1CCN(C(=O)COC(=O)c2ccc3c(c2)OCO3)CC1,5,48*,2,-1
CO[C@H]1CN(C)C(=O)c2ccc(NS(=O)(=O)c3cccc(F)c3)cc2OC[C@@H](C)N(C(=O)Cc2cccnc2)C[C@@H]1C,/,2,/,/
CC(=O)c1ccc(OCc2cc(C(=O)N3CCN(c4ccccc4)CC3C)no2)cc1 (configuration not stated),-4,110*,2,8
C[C@@H]1CN([C@H](C)CO)C(=O)c2cccc(NC(=O)c3ccncc3)c2O[C@@H]1CN(C)Cc1ccc(Cl)c(Cl)c1,/,-4,/,/
c1ccc(-c2noc(CN3CCN(c4ccccc4)CC3)n2)cc1,5,4,1,-5
COC(=O)C[C@@H]1C=C[C@H](NC(=O)Nc2ccc(C(F)(F)F)cc2)[C@@H](CO)O1,/,-11,/,/
Cc1cc(OCc2cc(C(=O)N(C)CCOc3ccccc3)no2)cc(C)c1Cl,0,0,-1,11
CNC[C@@H]1Oc2ccc(NC(=O)Nc3ccc(OC)cc3)cc2C(=O)N([C@@H](C)CO)C[C@@H]1C,/,-4,/,/
Cc1sc2nc3ccc(N4CCCC4)nn3c(=O)c2c1C,-8,52*,-5,-6
Nc1c(C(=O)c2ccc(Br)s2)oc2ccccc12,5,74*,7,12
S=C(c1ccc(-c2ccc(Cl)cc2Cl)o1)N1CCCCC1,3,53*,-3,2
COc1cccc(-c2cnc3c(c2)C(=O)N([C@@H](C)CO)C[C@H](C)[C@@H](CN(C)Cc2ccc(F)cc2)O3)c1,/,0,/,/
Cc1noc(/C=C/c2ccccn2)c1[N+](=O)[O-],5,48*,-1,4
COc1cccc(Nc2ncnc3c2cnn3-c2cccc(C)c2)c1,13,56*,2,-4
Cc1ccc(-n2nc(CN3CCOCC3)c(-c3ccccc3)c2N)cc1Cl,8,0,-3,4
SMILES,ARFGAP1 inh,esBAF inh,SMARCA2 activ,ASAP1 GAP inh
C[C@H]1CN([C@@H](C)CO)C(=O)Cc2cc(NC(=O)NC3CCCCC3)ccc2O[C@@H]1CN(C)C(=O)Nc1ccc(F)cc1,/,2,/,/
O=C(/C=C/c1ccccc1Cl)NCCc1ccccc1,/,55*,/,/
O=C(Nc1ccn(-c2ccccc2)n1)c1ccccc1Br,4,69*,3,0
CCOC(=O)c1ccc(N=c2scc(C)n2CC)cc1,1,58*,7.8*,7
C[C@H]1CN([C@@H](C)CO)C(=O)c2cc(NC(=O)CCC(F)(F)F)ccc2O[C@@H]1CN(C)C(=O)Nc1ccc(F)cc1,/,0,/,/
COc1cc(/C=N/Nc2ccc(C(=O)O)cc2)cc(OC)c1OC,2,56*,4,-2
C[C@H](CO)N1C[C@H](C)[C@@H](CN(C)Cc2ccncc2)OCCCC[C@H](C)Oc2ccc(NC(=O)CCC(F)(F)F)cc2C1=O,/,-2,/,/
O=c1cc(-c2ccccc2Cl)oc2ccc([N+](=O)[O-])c(O)c12,-16,6,0,-11
C[C@@H]1CN([C@H](C)CO)C(=O)c2cc(NC(=O)Nc3ccc4c(c3)OCO4)ccc2O[C@@H](C)CCCCO[C@@H]1CN(C)S(=O)(=O)c1cn(C)cn1,/,68*,/,/
Cc1nn(-c2ccccc2)cc1C(=S)Nc1ccccc1,-1,49*,2,-1
N/C(=N\OC(=O)c1ccccc1Br)c1ccc([N+](=O)[O-])cc1,-16,50*,6,-16
CC(=O)c1nc2ccccc2n1CCc1ccccc1,-2,-7,2,-11
CC1CCc2sc(NC(=S)NC(=O)c3ccccc3)c(C#N)c2C1 (configuration not stated),14,58*,1,3
O=C(Nc1ccc2c(c1)OCO2)N1CCCc2ccccc21,10,?,2,-8
Nc1nc(N)c(N=O)c(OCC2CCCCC2)n1,-5,42*,6,10
COc1ccc(CNC(=O)C[C@H]2C[C@H]3c4cc(NC(=O)NC5CCCC5)ccc4O[C@H]3[C@@H](CO)O2)cc1,/,1,/,/
Cc1ccc(C(=O)NCCCc2ccccc2)c(Cl)c1,12,42*,4,0
CCCN1C[C@H](C)[C@@H](OC)CN(C)C(=O)c2ccc(NC(=O)Nc3c(C)noc3C)cc2OC[C@@H]1C,/,-5,/,/
CC(=O)N1Cc2ccccc2CC1C(=O)N1CCN(c2ccccc2)CC1 (configuration not stated),2,0,-1,-1
COc1ccc(NC(=O)Nc2ccc(OC)cc2)cc1,15,60*,6,-2
COCCNC(=O)C[C@H]1CC[C@H]2[C@@H](COC[C@@H](O)CN2Cc2ccc(Cl)c(Cl)c2)O1,/,2,/,/
O=C(Cc1ccncc1)NCC[C@H]1CC[C@H](NC(=O)C2CCCC2)[C@@H](CO)O1,/,0,/,/
N#Cc1c(NC(=O)c2ccc(Cn3cc(Br)cn3)o2)sc2c1CCCCC2,18,44*,2,-2
C[C@@H]1CN([C@@H](C)CO)C(=O)c2cc(NS(=O)(=O)c3ccc(F)cc3)ccc2O[C@H]1CN(C)CC1CC1,/,0,/,/
O=C(Cc1ccccc1)N[C@@H]1CC[C@H](CC(=O)N2CCCCC2)O[C@@H]1CO,/,0,/,/
C[C@H](CO)N1C[C@H](C)[C@@H](CN(C)CC2CCCCC2)Oc2ccc(NS(=O)(=O)c3ccc(F)cc3)cc2CC1=O,/,2,/,/
COc1ccc(S(=O)(=O)Nc2cccc3c2O[C@@H](CN(C)C(=O)Nc2ccccc2)[C@H](C)CN([C@@H](C)CO)C3=O)cc1,/,-2,/,/
CCCC1Oc2ccccc2C(=O)N(CC(=O)c2ccc3c(c2)OCCO3)C1=O (configuration not stated),-18,60*,1,5
O=C(C[C@H]1CC[C@@H](NC(=O)C2CC2)[C@@H](CO)O1)NCc1ccncc1,/,-1,/,/
CCOC(=O)CNC(=O)c1ccc(Cl)s1,-2,-6,-2,-3

# Source: PubChem BioAssay
